The term inhibition denotes the percentage by which the read-out fell short of the control.

The source made the active and inactive calls.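 The calls were made as follows: active = inhibition of 50% or more; inactive = inhibition below 50%.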

Chain of Diacylglycerol lipase-beta (Mus musculus) (Q91WC9 whole entry, looked up): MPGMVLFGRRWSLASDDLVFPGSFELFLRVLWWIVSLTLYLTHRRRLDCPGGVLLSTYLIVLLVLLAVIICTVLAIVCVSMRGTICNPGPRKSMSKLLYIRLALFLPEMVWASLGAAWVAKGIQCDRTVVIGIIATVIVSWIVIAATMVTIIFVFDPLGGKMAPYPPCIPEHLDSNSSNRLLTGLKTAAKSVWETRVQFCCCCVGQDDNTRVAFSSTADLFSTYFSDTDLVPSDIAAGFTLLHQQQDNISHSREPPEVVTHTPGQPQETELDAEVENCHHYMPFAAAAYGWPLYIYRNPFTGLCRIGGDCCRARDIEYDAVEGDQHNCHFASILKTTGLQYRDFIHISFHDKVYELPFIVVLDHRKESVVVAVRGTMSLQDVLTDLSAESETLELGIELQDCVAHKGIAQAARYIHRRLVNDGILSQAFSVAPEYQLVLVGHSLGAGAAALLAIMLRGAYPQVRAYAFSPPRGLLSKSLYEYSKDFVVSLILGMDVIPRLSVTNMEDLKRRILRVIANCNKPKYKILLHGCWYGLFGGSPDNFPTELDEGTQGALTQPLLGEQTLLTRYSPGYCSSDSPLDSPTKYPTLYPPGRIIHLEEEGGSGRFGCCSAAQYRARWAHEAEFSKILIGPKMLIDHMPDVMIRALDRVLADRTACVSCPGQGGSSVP

The target in the experiment is Diacylglycerol lipase-beta (Mus musculus) (UniProt Q91WC9). The experiment can be described thus: DAGLb inhibitors by competitive gel ABPP, late-stage follow-up, biochemical, in-gel fluorescence, overexpressed mouse DAGLb, triazole urea library (AID 602303). The settings on record: HEK293T membrane overexpressing mouse DAGLb, gel ABPP FP-Rh; at 0.5 µM; stronger effect = higher value. Put shortly: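 test system = HEK293T membranes overexpressing mouse DAGLb | buffer or medium = DPBS | compound dosing = one concentration, 0.5 µM | timing = 30 min compound plus 30 min probe, 37 °C | detection = SDS-PAGE with in-gel fluorescence scanning of probe-labeled bands | read-out basis = percent inhibition from band integrated optical density, normalized to DMSO and background | controls = high DMSO only, low gel background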
For `CC1CCN(C(=O)n2ncc(C(O)(c3ccccc3)c3ccccc3)n2)CC1`, the inhibition was 10% (inactive).

`O=C(N1CCOCC1)n1ncc(-c2ccc(OC(F)(F)F)cc2)n1`: the inhibition is 40% (inactive).

Take `C=CCN(CC=C)C(=O)n1ccnn1`: the inhibition is 25% (inactive).

Turning to `CN(C(=O)n1ccnn1)c1ccccc1`, the inhibition was 25% (inactive).

In the case of `COC1CCN(C(=O)n2ncc(C(O)(c3ccccc3)c3ccccc3)n2)CC1`, the inhibition is 0% (inactive).

For the compound `O=C(N1CCCC1)n1ncc(-c2cc(F)cc(F)c2)n1`, the inhibition was 10% (inactive).

With `CC(C)(C)C1CCN(C(=O)n2ncc(C(O)(c3ccccc3)c3ccccc3)n2)CC1`, the inhibition was 45% (inactive).

In the case of `CCN(CC)C(=O)n1ncc(C(O)(c2ccccc2)c2ccccc2)n1`, the inhibition is 5% (inactive).

Regarding `O=C(N1CCOCC1)n1ncc(-c2ccccc2)n1`, the inhibition is 0% (inactive).

On to `O=C(N1CCCCC1)n1ncc(C(O)c2ccccc2)n1` (configuration not stated), for which the inhibition was 5% (inactive).

As for `O=C(N1CCOCC1)n1ccnn1`, the inhibition was 40% (inactive).

Consider `O=C(N1CCCC1)n1ncc(C(O)(c2ccccc2)c2ccccc2)n1`, for which the inhibition is 0% (inactive).

`COCC1CCCCN1C(=O)n1ncc(C(O)(c2ccccc2)c2ccccc2)n1` (configuration not stated): the inhibition is 15% (inactive).

In the case of `O=C(N1CCCC1)n1ncc(-c2ccccc2)n1`, the inhibition was 35% (inactive).

Take `CCC1CCCCN1C(=O)n1ncc(C(O)(c2ccccc2)c2ccccc2)n1` (configuration not stated): the inhibition was 10% (inactive).

In the case of `CC1CCN(C(=O)n2ncc(C(C)(C)O)n2)CC1`, the inhibition is 35% (inactive).

Take `C=CCN(CC=C)C(=O)n1ncc(-c2cc(F)cc(F)c2)n1`: the inhibition was 25% (inactive).

On to `O=C(N1CCCCC1)n1ncc(C(O)(c2ccccc2)c2ccccc2)n1`, for which the inhibition was 10% (inactive).

For the compound `C=CCN(CC=C)C(=O)n1ncc(C(O)(c2ccccc2)c2ccccc2)n1`, the inhibition is 60%.

`O=C(N1CCCC1)n1ncc(-c2ccc(Oc3ccccc3)cc2)n1`: the inhibition is 45% (inactive).

Take `O=C(N1CCCC1)n1ccnn1`: the inhibition was 30% (inactive).

On to `C=CCN(CC=C)C(=O)n1ncc(-c2ccc(OC(F)(F)F)cc2)n1`, for which the inhibition is 50%.

Turning to `O=C(N1CCOCC1)n1ncc(C(O)(c2ccccc2)c2ccccc2)n1`, the inhibition was 15% (inactive).

Regarding `O=C(N1CCC(C(O)(c2ccccc2)c2ccccc2)CC1)n1ncc(C(O)(c2ccccc2)c2ccccc2)n1`, the inhibition was 30% (inactive).

In the case of `O=C(N1CCCC1)n1ncc(-c2ccc(-c3ccccc3)cc2)n1`, the inhibition is 25% (inactive).

As to `O=C(N1CCCC1)n1ncc(-c2ccc(OC(F)(F)F)cc2)n1`, the inhibition is 15% (inactive).

Turning to `O=C(N(c1ccccc1)c1ccccc1)n1ccnn1`, the inhibition was 5% (inactive).

As to `O=C(N1CCCCC1)n1ccnn1`, the inhibition is 20% (inactive).

In the case of `O=C(N1CCCCC1Cc1ccccc1)n1ncc(C(O)(c2ccccc2)c2ccccc2)n1` (configuration not stated), the inhibition is 95%.

Take `O=C(N1CCc2ccccc2C1)n1ncc(C(O)(c2ccccc2)c2ccccc2)n1`: the inhibition is 35% (inactive).

With `CC(C)(C)C1CCN(C(=O)n2ncc(C3(O)CCCCC3)n2)CC1`, the inhibition is 20% (inactive).

Consider `C=CCN(CC=C)C(=O)n1ncc(-c2ccccc2)n1`, for which the inhibition was 5% (inactive).

Consider `COc1ccc2cc(-c3cnn(C(=O)N4CCCCC4)n3)ccc2c1`, for which the inhibition is 20% (inactive).

For `O=C(N1CCCC1)n1ncc(-c2ccc(Cl)c(Cl)c2)n1`, the inhibition was 30% (inactive).

Turning to `CC(C)(C)C1CCN(C(=O)n2nccn2)CC1`, the inhibition was 35% (inactive).

For the compound `O=C(OC(c1ccccc1)c1cnn(C(=O)N2CCCCC2)n1)N1CCCCC1` (configuration not stated), the inhibition is 15% (inactive).

Take `CCN(CC)C(=O)n1ccnn1`: the inhibition was 0% (inactive).

For the compound `O=C(N1CCCC1)n1ncc(-c2ccc([N+](=O)[O-])cc2)n1`, the inhibition was 35% (inactive).

Regarding `CN1CCN(C(=O)n2ccnn2)CC1`, the inhibition is 35% (inactive).

For `O=C(N1CCC(Cc2ccccc2)CC1)n1ncc(C(O)(c2ccccc2)c2ccccc2)n1`, the inhibition is 30% (inactive).

`O=C(n1ccnn1)n1c2ccccc2c2ccccc21`: the inhibition is 25% (inactive).

`O=C(N1CCOCC1)n1ncc(-c2cc(F)cc(F)c2)n1`: the inhibition was 20% (inactive).

In the case of `O=C(N1CCC(C(O)(c2ccccc2)c2ccccc2)CC1)n1nccn1`, the inhibition was 15% (inactive).

On to `CN(C)C(=O)n1ccnn1`, for which the inhibition was 0% (inactive).

Turning to `COCCCC1CCCCN1C(=O)n1ncc(C(O)(c2ccccc2)c2ccccc2)n1` (configuration not stated), the inhibition was 5% (inactive).

For the compound `O=C(N(c1ccccc1)c1ccccc1)n1ncc(C(O)(c2ccccc2)c2ccccc2)n1`, the inhibition was 65%.

Regarding `O=C(N1CCCC1)n1ncc(C2(O)CCCCC2)n1`, the inhibition is 25% (inactive).

Turning to `CC(C)(O)c1cnn(C(=O)N2CCCCC2)n1`, the inhibition is 25% (inactive).

As to `CC(C)(O)c1cnn(C(=O)N2CCCC2)n1`, the inhibition was 25% (inactive).

Take `O=C(N1CCCCC1)n1ncc(-c2ccc(Oc3ccccc3)cc2)n1`: the inhibition was 40% (inactive).

With `COc1ccc2cc(-c3cnn(C(=O)N4CCCC4)n3)ccc2c1`, the inhibition is 20% (inactive).

In the case of `CC(C)(O)c1cnn(C(=O)N2CCC(C(C)(C)C)CC2)n1`, the inhibition is 45% (inactive).

Source of the values: PubChem BioAssay AID602303 (The Scripps Research Institute Molecular Screening Center, 2012).
